Results on 27 molecules are retold here after ChEMBL document CHEMBL1122871, “Monocyclic pteridine analogues. Inhibition of Escherichia coli dihydropteroate synthase by 6-amino-5-nitrosoisocytosines” (J Med Chem, 1985).

For experiment [1], the target named is T1, Dihydropteroate synthase (Escherichia coli K-12, UniProt P0AC13).
T1 sequence (P0AC13 whole entry): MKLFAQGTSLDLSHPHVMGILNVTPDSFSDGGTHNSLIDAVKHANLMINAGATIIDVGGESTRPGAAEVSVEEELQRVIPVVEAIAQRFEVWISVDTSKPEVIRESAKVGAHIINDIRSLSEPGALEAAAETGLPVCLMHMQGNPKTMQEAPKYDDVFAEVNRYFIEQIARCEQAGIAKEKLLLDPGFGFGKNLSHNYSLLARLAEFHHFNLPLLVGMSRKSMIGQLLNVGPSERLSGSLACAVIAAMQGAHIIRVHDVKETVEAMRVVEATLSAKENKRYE
Nature of the experiment: (§1) In vitro inhibition of dihydropteroate synthase from Escherichia coli. The settings on record: read-out: I50. In a few lines: (§2)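 Partially purified synthase from E. coli B. The assay used [14C]carboxy-p-aminobenzoic acid as substrate. Paper chromatography separated radiolabelled dihydropteroate from unreacted substrate. Results were given as the micromolar concentration giving 50% inhibition, or as percent inhibition at a stated concentration.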

Experiment [2] addresses T2, Dihydropteroate synthase (Escherichia coli K-12) (UniProt P0AC13).
T2 sequence (whole entry): T1 sequence (P0AC13 whole entry)
In words: Kinetic constant for synthase inhibition. The gist of the method: (§3)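 Kinetic runs varied either the pterin substrate or PABA across inhibitor levels. Velocity was nmol dihydropteroate formed in a 12-min incubation at 37 °C, plotted as double reciprocals. Data were computer-fitted to competitive or noncompetitive inhibition models and statistically tested for fit to each model.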

For experiment [3], the target named is T2, Dihydropteroate synthase (Escherichia coli K-12). The description is as §1. The settings on record: concentration not given here. Set-up: concentration or dose not given beside the values. In a few lines:
as §2

Experiment [4] has the same target. Nature of the experiment: In vitro percent inhibition of dihydropteroate synthase from Escherichia coli at 20 uM. The gist of the method: as §2
In experiment [5] the target is T1, Dihydropteroate synthase. In words: Inhibitory activity against binding of para-aminobenzoic acid to synthase. The settings on record: read-out: I50. The gist of the method:
as §3

Turning to `CNc1nc(N)nc(O)c1N=O`, at Dihydropteroate synthase [1], the IC50 amounted to 1.6 µM. The same molecule gave a Kis in experiment [2] of 0.085 µM.
On to `Nc1nc(O)c(N=O)c(NCCCCc2ccccc2)n1`, for which, at Dihydropteroate synthase [1], the IC50 worked out at 2.5 µM.
The inhibition is the change of the read-out against control, counted positive when it falls. Consider `Nc1nccc(O)n1`, for which the IC50 on Dihydropteroate synthase [1] was greater than 500 µM. Besides, the inhibition in experiment [3] is less than 10%.
The matching figures for `CNc1nc(N)nc(O)c1C=O`: greater than 300 µM and less than 10%.
With `Nc1nc(O)c(N=O)c(O)n1`, the IC50 on Dihydropteroate synthase [1] was greater than 200 µM. For the same molecule, in experiment [3], the inhibition is less than 10%.
Turning to `N#Cc1c(O)nc(N)nc1NCCCCc1ccccc1`, at Dihydropteroate synthase [1], the IC50 was found to be 290 µM.
As for `Nc1nc(O)c(N=O)c(NCCCc2ccccc2)n1`, the IC50 on Dihydropteroate synthase [1] was 7.8 µM.
In experiment [4], `CSc1nc(N)nc(O)c1N=O` gave an inhibition of 17%.
For `Nc1nc(O)c(N=O)c(Nc2ccccc2)n1`, at Dihydropteroate synthase [1], the IC50 is greater than 100 µM. In experiment [3], the inhibition is less than 10%.
Take `CNc1cc(O)nc(N)n1`: the IC50 at Dihydropteroate synthase [1] was greater than 110 µM. In addition, the inhibition in experiment [3] was less than 10%.
Take `CCNc1nc(N)nc(O)c1N=O`: the IC50 on Dihydropteroate synthase [1] was 11 µM.
`Nc1nc(N)c(N=O)c(=O)[nH]1`: the IC50 at Dihydropteroate synthase [1] came out at 5.8 µM.
For the molecule `Nc1nc(O)c(N=O)c(NCCc2ccccc2)n1`, the IC50 on Dihydropteroate synthase [1] was found to be 4.2 µM.
The same measure, in the same setting: as for `Nc1nc(O)c(N=O)c(NCc2ccccc2)n1`, the figure is 12.9 µM.
Regarding `Nc1nc(O)c(C=O)c(NCCCCc2ccccc2)n1`, the IC50 at Dihydropteroate synthase [1] was greater than 100 µM. Besides, the inhibition in experiment [3] is less than 10%.
For the molecule `Nc1nc(O)c(N=O)c(NCCCS(=O)(=O)c2ccccc2)n1`, the IC50 on Dihydropteroate synthase [1] is 18 µM.
Still for that read-out and setting: as for `Nc1nc(O)c(N=O)c(NCCCO)n1`, the figure is 35 µM.
Still for that read-out and setting: as for `Nc1nc(O)c(N=O)c(NCCCCCCc2ccccc2)n1`, the figure is 9 µM.
With `Nc1nc(O)c(N=O)c(NCCCOc2ccccc2)n1`, the IC50 at Dihydropteroate synthase [1] was 3.7 µM. Moreover, the Kis in experiment [2] turned out to be 0.69 µM.
Take `CC(C)Nc1nc(N)nc(O)c1N=O`: the IC50 at Dihydropteroate synthase [1] stood at 208 µM.
Still for that read-out and setting: the result for `CCN(CC)c1nc(N)nc(O)c1N=O` reads 197 µM; that for `Nc1nc(O)c([N+](=O)[O-])c(NCCCCc2ccccc2)n1`, 21 µM.
As for `Nc1ccc(S(=O)(=O)Nc2nccs2)cc1` [SULFATHIAZOLE], the IC50 at Dihydropteroate synthase [1] worked out at 2.5 µM.
Still for that read-out and setting: the result for `Nc1nc(O)c(N=O)c(NCCCCCc2ccccc2)n1` reads 5.9 µM.
As to `CNc1nc(N)[nH]c(=O)c1[N+](=O)[O-]`, the IC50 at Dihydropteroate synthase [1] stood at 2.8 µM.
As for `Cc1cc(NS(=O)(=O)c2ccc(N)cc2)no1` [SULFAMETHOXAZOLE], the IC50 on Dihydropteroate synthase [1] is 4.7 µM.
As for `Nc1nc(O)c(N=O)c(NCCCCCCCc2ccccc2)n1`, the IC50 on Dihydropteroate synthase [1] and at Dihydropteroate synthase [5] was 1.4 µM throughout.
